Each structure is given as a SMILES string.

One data set concerns MDR1. The data set can be described thus: Permeability in dog MDCK2 cells over expressing MDR1 assessed as efflux ratio after 1 hr. The conditions noted are these: MDCK-MDR1.
Data set [1] can be described thus: Ratio of drug level in brain to blood in complete Freund's adjuvant induced rat inflammatory pain model at 10 mg/kg, po bid for 5 days measured after 1 hr on day 5.
Data set [2] can be described thus: Ratio of drug level in brain to blood in complete Freund's adjuvant induced rat inflammatory pain model at 3 mg/kg, po bid for 5 days measured after 1 hr on day 5.
Data set [3] deals with T1, Prostaglandin E2 receptor EP1 subtype (Homo sapiens, UniProt P34995).
T1 sequence (P34995 whole entry): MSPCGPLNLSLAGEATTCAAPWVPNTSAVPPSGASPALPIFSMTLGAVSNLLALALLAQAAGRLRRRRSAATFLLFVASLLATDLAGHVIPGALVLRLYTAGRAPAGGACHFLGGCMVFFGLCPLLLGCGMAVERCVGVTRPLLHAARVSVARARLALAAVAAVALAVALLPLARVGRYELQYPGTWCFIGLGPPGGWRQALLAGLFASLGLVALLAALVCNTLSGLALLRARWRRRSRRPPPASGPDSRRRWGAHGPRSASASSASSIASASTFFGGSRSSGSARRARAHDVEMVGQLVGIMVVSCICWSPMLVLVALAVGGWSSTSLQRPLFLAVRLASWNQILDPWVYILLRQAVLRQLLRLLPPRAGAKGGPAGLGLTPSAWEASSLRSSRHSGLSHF
The data set can be described thus: Displacement of [3H]PGE2 from human EP1 receptor expressed in CHO cells. Format: cell-based. The gist of the method:
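Radioligand binding with [3H]-PGE2 in CHO cells overexpressing human EP1 receptor. Values are the mean of at least three experiments with standard deviations.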
Background: In a radioligand displacement assay an active substance lowers the binding of a labelled ligand.

The target of data set [4] is Prostaglandin E2 receptor EP2 subtype (Homo sapiens, UniProt P43116). In words: Inhibition of EP2 receptor.
For the next data set, the target named is T2, Thromboxane A2 receptor (Homo sapiens, UniProt P21731).
T2 sequence (P21731 whole entry): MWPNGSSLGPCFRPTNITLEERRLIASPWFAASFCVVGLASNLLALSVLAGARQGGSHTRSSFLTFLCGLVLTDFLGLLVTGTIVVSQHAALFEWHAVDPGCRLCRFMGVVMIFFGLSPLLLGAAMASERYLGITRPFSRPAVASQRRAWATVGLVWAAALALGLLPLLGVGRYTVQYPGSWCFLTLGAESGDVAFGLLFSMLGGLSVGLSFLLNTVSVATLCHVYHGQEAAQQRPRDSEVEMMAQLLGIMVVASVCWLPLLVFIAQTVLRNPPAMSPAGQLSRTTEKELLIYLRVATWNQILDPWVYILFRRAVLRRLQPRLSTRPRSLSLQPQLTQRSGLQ
In words: Inhibition of TP receptor.

The target of data set [5] is Prostaglandin G/H synthase 1 (Homo sapiens, UniProt P23219). In words: Inhibition of COX1.
A short description of data set [6]: Drug level in blood of complete Freund's adjuvant induced rat inflammatory pain model at 10 mg/kg, bid measured after 1 hr on day 1. Format: ADME, organism-based. Also on record: dose 10 mg/kg. To be noted: read-out: Drug uptake. The gist of the method: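 Satellite group dosed at 10 mg/kg b.i.d. for 5 days; blood sampled 1 h post-dose on day 1 and on day 5.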

The nature of data set [7]: Drug level in blood of complete Freund's adjuvant-induced rat inflammatory pain model at 1 mg/kg, po administered after 23 hrs of adjuvant challenge measured after 1 hr. Format: ADME, organism-based. The arrangement: dose 1 mg/kg, route oral. The conditions noted are these: read-out: Drug uptake. The gist of the method:
(§1)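 CFA rat study: oral doses of 1, 3 or 10 mg/kg given 23 h after intraplantar adjuvant, samples 1 h post-dose. Blood values are the mean from seven animals. Brain values are the mean from three animals.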

Data set [8] in a line: Drug level in brain of complete Freund's adjuvant-induced rat inflammatory pain model at 3 mg/kg, po administered after 23 hrs of adjuvant challenge measured after 1 hr. The class given is ADME, organism-based. Also on record: dose 3 mg/kg, route oral. To be noted: read-out: Drug uptake. The method, boiled down:
as §1

The nature of data set [9]: Ratio of drug level in brain to blood in complete Freund's adjuvant-induced rat inflammatory pain model at 1 mg/kg, po administered after 23 hrs of adjuvant challenge measured after 1 hr. Format: ADME, organism-based. Also on record: dose 1 mg/kg, route oral. The conditions noted are these: brain and blood. The gist of the method:
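Rat CFA inflammatory pain model: oral dosing at 1, 3 or 10 mg/kg 23 h after intraplantar adjuvant; blood and brain sampled 1 h post-dose from the same animal; Br:Bl ratio is the mean from three animals.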

A short description of data set [10]: Drug level in mouse blood at 0.5 mg/kg/hr administered by infusion for 12 hrs. Format: ADME, organism-based. To be noted: intravenous, read-out: Drug uptake. The gist of the method:
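Steady-state 12 h infusion at 5 mL/kg/h to reach a target dose of 0.5 mg/kg/h; blood and brain concentrations measured. Data are the mean from three animals.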

Data set [11] in a line: Ratio of drug level in brain to blood of rat at 0.5 mg/kg/hr administered by infusion for 12 hrs. To be noted: brain and blood, intravenous.
A short description of data set [12]: Drug level in Landrace pig brain at 0.5 mg/kg/hr administered by infusion for 1 hrs. Format: ADME, organism-based, Sus scrofa. The conditions noted are these: intravenous, read-out: Drug uptake. The method, boiled down:
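Landrace pig given a 1 h infusion; blood and brain concentrations measured in a single animal.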

The nature of data set [13]: Ratio of drug level in brain to blood of Landrace pig at 0.5 mg/kg/hr administered by infusion for 1 hrs. The conditions noted are these: brain and blood, intravenous.
Data set [14] can be described thus: Clearance in cynomolgus monkey blood at 1 mg/kg administered by intravenous infusion for 1 hr. Format: ADME, organism-based, Macaca fascicularis. Also on record: dose 1 mg/kg, route intravenous. The method, boiled down:
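Intravenous administration as a 1 h infusion of a 1 mg/kg dose. Rats were male Sprague-Dawley; dogs were beagle; monkeys were cynomolgus. Blood clearance, Vss and half-life determined.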

The next data set deals with Hepatocyte. In words: Intrinsic clearance in rat hepatocytes measured per gram of live. The class given is ADME, cell-based, Liver. The method, boiled down: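 Intrinsic clearance in hepatocytes expressed as mL/min/g liver. Cell densities were 0.15–0.2 × 10^6 cells/mL or 0.54–0.7 × 10^6 cells/mL.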

Chain of Prostaglandin G/H synthase 1 (P23219 whole entry): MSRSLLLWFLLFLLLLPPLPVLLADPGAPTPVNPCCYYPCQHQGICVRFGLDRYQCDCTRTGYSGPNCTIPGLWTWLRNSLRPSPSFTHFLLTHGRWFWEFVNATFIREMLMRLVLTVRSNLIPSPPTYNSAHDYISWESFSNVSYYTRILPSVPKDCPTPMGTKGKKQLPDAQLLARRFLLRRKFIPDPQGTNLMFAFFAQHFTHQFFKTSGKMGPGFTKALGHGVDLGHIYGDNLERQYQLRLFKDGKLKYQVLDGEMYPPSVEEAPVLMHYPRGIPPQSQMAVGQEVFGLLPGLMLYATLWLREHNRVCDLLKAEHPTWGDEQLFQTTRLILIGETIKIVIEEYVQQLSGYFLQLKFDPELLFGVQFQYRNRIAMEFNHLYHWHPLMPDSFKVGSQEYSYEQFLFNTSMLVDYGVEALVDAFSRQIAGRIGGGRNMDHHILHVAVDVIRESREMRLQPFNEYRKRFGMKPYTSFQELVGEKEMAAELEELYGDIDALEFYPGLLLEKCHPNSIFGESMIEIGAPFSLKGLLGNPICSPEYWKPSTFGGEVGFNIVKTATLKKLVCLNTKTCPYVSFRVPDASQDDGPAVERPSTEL
Chain of Prostaglandin E2 receptor EP2 subtype (P43116 whole entry): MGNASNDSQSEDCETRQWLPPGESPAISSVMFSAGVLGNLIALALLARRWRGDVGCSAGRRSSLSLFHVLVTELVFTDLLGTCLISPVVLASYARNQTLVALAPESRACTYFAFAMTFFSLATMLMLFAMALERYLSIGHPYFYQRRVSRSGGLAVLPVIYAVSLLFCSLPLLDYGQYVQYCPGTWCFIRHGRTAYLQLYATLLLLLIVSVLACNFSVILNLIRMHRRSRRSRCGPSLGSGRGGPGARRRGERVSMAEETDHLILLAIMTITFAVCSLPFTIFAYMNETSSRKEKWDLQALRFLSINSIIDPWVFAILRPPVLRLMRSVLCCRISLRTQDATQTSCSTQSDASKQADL

Regarding `O=C([O-])c1cccc(Cc2cc(Cl)ccc2OCc2ccc(Cl)cc2F)n1.[Na+]`, in the data set on MDR1, the efflux ratio (as a rule, a quotient of directional permeabilities that is used to spot active efflux) at 1 h is 0.9. In addition, the Kp – broadly, the ratio of the level in a tissue or fluid to that in plasma or blood – at 1 h came out at 0.41 in [1], 0.37 in [9] and 0.27 in data set [13]. For the same compound, in [2], the Kp at 1 hr came out at 0.34. Further, the IC50 – broadly, the concentration at which inhibition is half-maximal – in data set [3] was 12.6 nM; in [4], 1580 nM; in [5], above 31.6 µM. Besides, on Thromboxane A2 receptor, the affinity corresponds to a Ki of 10 nM. In addition, the concentration at 1 h came to 2390 nM in data set [6], 144 nM in data set [7], 175 nM in data set [8] and 627 nM in [12]. The concentration at 12 h in [10] was 199 nM. Besides, the concentration ratio (Kp) at 12 h in [11] stood at 0.24. The clearance in [14] was 41 mL/min/kg; with Hepatocyte, 2.1 mL/min/g.
